Data as given in ChEMBL document CHEMBL2021903, “3-Deoxy-3,4-dehydro analogs of XM462. Preparation and activity on sphingolipid metabolism and cell fate” (Bioorg Med Chem, 2012).
Calls of active or inactive are those of the source. The rule behind the calls is not given here.

Legend:
[1] = biological target: T1, Sphingomyelin phosphodiesterase (Homo sapiens) (UniProt P17405); assay: Inhibition of human aSMase using 6-hexadecanoylamino-4-methylumbelliferylphosphorylcholine as substrate at 100 uM preincubated for 30 mins prior substrate addition measured after 2 hrs by spectrophotometry
T1 sequence (whole entry): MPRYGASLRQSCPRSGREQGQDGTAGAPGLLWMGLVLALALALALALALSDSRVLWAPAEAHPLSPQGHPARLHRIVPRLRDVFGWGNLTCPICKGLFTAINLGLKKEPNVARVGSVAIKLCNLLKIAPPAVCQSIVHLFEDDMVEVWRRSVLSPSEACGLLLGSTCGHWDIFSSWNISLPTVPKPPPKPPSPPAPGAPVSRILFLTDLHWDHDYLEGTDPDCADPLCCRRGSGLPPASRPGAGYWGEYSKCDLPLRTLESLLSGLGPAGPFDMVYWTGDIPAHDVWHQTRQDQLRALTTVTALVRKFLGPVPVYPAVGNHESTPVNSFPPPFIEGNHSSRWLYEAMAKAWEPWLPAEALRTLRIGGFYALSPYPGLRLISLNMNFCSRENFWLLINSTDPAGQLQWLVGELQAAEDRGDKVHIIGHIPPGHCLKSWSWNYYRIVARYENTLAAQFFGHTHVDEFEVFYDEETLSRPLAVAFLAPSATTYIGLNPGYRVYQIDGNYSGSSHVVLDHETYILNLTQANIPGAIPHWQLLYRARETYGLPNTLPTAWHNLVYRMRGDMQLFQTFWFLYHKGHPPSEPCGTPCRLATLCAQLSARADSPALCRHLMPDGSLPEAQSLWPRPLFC

A549 [2] = assay: Cytotoxicity against human A549 cells after 24 hrs by MTT assay; format: functional; conditions: A549, 24 h, read-out: LD50 (the source's name)
A549 [3] = assay: Effect on sphingolipidome in human A549 cells assessed as increase in dihydroceramide per 10^6 cells at 10 uM after 24 hrs by UPLC-TOF analysis relative to control (reference value: 6.5 +/- 0.42 pmol/10^6 cells); format: functional
Procedure, shortened: (§1)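 Cells incubated with compound at 10 µM, 24 h (A549) or 14 h (HCT116); lipids then extracted and profiled. Long-chain bases and phosphates were read by LC-MS/MS (positive electrospray, selected reaction monitoring, C17-dihydrosphingosine and C17-dihydrosphingosine-1-phosphate transitions monitored). Amounts expressed as pmol per 10⁶ cells. Mean ± SD of triplicates; unpaired two-tailed t-test versus control.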

Acid ceramidase = biological target: T2, Acid ceramidase (Homo sapiens, UniProt Q13510); assay: Inhibition of aCDase using RBM14C12 as substrate after 1 hr by HPLC-FD analysis
T2 sequence (Q13510 whole entry): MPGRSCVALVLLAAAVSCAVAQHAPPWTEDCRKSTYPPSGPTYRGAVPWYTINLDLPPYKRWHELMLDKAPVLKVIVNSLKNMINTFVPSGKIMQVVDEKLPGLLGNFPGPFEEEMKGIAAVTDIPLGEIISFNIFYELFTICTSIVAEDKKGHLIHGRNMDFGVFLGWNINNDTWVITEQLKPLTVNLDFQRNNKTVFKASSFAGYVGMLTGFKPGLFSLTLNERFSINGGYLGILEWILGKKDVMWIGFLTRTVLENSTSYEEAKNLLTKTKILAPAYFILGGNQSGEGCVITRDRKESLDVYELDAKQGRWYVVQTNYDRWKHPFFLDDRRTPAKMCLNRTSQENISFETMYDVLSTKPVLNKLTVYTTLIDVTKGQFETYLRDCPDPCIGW

A549 [4] = assay: Effect on sphingolipidome in human A549 cells assessed as increase in total ceramides at 10 uM after 24 hrs by UPLC-TOF analysis; format: functional, cell-based; procedure, shortened: as §1
[5] = biological target: T3, Lysosomal acid glucosylceramidase (Homo sapiens) (UniProt P04062); assay: Inhibition of human glucocerebrosidase using 4-methylumbelliferyl beta-D-glucoside as substrate at 100 uM preincubated prior substrate addition measured after 45 mins by spectrophotometry
T3 sequence (whole entry): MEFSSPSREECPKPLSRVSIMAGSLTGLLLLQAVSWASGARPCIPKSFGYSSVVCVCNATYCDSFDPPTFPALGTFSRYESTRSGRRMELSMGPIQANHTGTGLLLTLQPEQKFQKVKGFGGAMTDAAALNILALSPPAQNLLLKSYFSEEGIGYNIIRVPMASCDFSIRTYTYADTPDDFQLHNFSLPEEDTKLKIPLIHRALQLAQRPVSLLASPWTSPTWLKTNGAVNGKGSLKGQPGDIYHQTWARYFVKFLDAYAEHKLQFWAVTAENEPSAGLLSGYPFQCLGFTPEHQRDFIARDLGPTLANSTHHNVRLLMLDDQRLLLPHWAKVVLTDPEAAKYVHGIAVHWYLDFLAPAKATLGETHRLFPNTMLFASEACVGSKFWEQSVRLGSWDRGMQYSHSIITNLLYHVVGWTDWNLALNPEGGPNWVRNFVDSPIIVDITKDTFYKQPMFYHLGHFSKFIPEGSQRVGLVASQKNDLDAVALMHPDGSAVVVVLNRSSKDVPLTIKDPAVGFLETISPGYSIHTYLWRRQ

[6] = biological target: T4, Ceramide glucosyltransferase (Homo sapiens) (UniProt Q16739); assay: Inhibition of GlcCer synthase in human A549 cells using CerC6NBD as substrate preincubated for 24 hrs prior substrate addition measured after 3 hrs by HPLC-FD analysis; format: cell-based
T4 sequence (whole entry): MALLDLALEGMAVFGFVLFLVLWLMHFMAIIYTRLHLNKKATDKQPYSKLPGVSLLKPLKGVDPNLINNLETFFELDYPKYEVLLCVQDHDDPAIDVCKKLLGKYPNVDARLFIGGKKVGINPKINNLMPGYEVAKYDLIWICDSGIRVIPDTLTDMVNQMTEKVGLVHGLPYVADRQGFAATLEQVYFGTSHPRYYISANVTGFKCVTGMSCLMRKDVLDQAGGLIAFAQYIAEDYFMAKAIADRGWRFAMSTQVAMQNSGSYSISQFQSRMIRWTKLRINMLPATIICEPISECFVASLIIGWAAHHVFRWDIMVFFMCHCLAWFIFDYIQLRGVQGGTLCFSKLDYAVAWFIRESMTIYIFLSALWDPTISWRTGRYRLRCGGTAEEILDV

A549 [7] = assay: Inhibition of SM synthase in human A549 cells using CerC6NBD as substrate preincubated for 24 hrs prior substrate addition measured after 3 hrs by HPLC-FD analysis; format: cell-based
[8] = biological target: Neutral ceramidase (Homo sapiens) (UniProt Q9NR71); assay: Inhibition of nCDase using CerC12NBD as substrate after 1 hr by HPLC-FD analysis
Procedure, shortened: (§2)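 Moh. pAS cells transfected to overexpress neutral ceramidase. Lysates (sonicated in 1 mM Tris–HCl, 0.1 mM EDTA, pH 7.5) incubated 1 h, 37 °C, with 5 µM CerC12NBD in 25 mM Tris–HCl pH 7.5, 1% sodium cholate, ±50 µM compound. Intact cells treated 4 h with 50 µM compound before lysis and assay. Read-out HPLC-fluorescence.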

[9] = biological target: Neutral ceramidase (Homo sapiens) (UniProt Q9NR71); assay: Inhibition of nCDase in Moh.pAS cells using CerC12NBD as substrate after 1 hr by HPLC-FD analysis; format: cell-based; procedure, shortened: as §2

Neutral ceramidase (Homo sapiens), sequence (Q9NR71 whole entry): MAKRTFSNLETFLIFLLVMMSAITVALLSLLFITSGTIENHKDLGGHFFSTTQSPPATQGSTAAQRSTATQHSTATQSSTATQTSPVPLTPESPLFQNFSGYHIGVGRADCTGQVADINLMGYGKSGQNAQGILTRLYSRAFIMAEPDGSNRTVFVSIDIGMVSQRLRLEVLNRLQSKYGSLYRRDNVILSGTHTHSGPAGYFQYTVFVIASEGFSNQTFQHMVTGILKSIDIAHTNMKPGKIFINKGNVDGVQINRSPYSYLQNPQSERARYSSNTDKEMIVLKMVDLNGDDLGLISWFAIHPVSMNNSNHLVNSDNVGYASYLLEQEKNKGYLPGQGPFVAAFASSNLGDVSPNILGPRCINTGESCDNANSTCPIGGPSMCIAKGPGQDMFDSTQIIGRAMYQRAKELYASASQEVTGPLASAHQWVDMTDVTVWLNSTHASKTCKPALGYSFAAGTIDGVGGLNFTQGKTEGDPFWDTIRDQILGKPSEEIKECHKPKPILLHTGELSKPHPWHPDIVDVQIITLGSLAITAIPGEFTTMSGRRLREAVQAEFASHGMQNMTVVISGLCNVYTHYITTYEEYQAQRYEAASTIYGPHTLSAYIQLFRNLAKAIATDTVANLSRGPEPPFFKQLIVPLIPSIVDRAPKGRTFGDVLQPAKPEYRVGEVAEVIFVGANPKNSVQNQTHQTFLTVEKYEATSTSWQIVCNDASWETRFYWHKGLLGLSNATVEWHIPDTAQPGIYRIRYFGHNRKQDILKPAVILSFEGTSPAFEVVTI

Structure (SMILES) | inhibition [1] | CC50 (A549 [2]) | Activity (A549 [3]) | IC50 (Acid ceramidase) | Activity (A549 [4]) | inhibition [5] | inhibition [6] | inhibition (A549 [7]) | inhibition [8] | inhibition [9]
CCCCCCCCCCCCCS/C=C/[C@H](CO)NC(=O)CCCCCCC | inactive | 19 µM | 22.9 pmol | 77 µM | inactive | inactive | inactive | inactive | inactive | inactive
CCCCCCCCCCCCCS/C=C/[C@H](CO)NC(=O)C(C)(C)C | inactive | 24 µM | 12.4 pmol | 51 µM | inactive | inactive | inactive | inactive | inactive | inactive
CCCCCCCCCCCCCS/C=C/[C@H](CO)NC(=O)c1ccc(C(C)(C)C)cc1 | inactive | 76 µM | inactive | 315 µM | inactive | inactive | inactive | inactive | inactive | inactive
